Source: PMC3064798 (Nucleic Acids Research, 2011)
Entries after “also recorded” stand apart in the source; their conditions may differ.

Assays:
TaqFS polymerase = TaqFS polymerase (Thermus aquaticus, UniProt P19821, F667Y/G46D); experiment: PEP; type: biochemical; conditions: for IC50 values (activity in words): TaqFS, Not Active = no visible +1 band in 377 gel image at 100 μM
Outline: (§1)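 Polymerase end-point assay for single-base incorporation. 5 nM BODIPY-FL-labelled primer-1 was hybridised to 40 nM oligoTemplate-4, with the interrogation base complementary to dU. Absence of a +1 band on the 377 gel image at 100 μM counts as not active. IC50 was averaged from triplicates ± 1 SD. Incorporation bias is the analog IC50 divided by the natural-nucleotide (HOMedUTP) IC50.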

Taq polymerase = Taq polymerase (Thermus aquaticus, UniProt P19821); experiment: PEP; type: biochemical; conditions: for IC50 values (activity in words): Taq, Not Active = no visible +1 band in 377 gel image at 100 μM
Outline: as §1

Vent(exo^−) polymerase = molecular target: T1, Vent(exo^−) polymerase (Thermococcus litoralis, UniProt P30317, D141A/DEL1082-1471/DEL495-1032/E143A); experiment: PEP; type: biochemical; conditions: for Incorporation bias (analog IC50/HOMedUTP IC50): Vent(exo^−)
T1 sequence (P30317 with tags, fused parts or gaps D141A/E143A/DEL495-1032/DEL1082-1471): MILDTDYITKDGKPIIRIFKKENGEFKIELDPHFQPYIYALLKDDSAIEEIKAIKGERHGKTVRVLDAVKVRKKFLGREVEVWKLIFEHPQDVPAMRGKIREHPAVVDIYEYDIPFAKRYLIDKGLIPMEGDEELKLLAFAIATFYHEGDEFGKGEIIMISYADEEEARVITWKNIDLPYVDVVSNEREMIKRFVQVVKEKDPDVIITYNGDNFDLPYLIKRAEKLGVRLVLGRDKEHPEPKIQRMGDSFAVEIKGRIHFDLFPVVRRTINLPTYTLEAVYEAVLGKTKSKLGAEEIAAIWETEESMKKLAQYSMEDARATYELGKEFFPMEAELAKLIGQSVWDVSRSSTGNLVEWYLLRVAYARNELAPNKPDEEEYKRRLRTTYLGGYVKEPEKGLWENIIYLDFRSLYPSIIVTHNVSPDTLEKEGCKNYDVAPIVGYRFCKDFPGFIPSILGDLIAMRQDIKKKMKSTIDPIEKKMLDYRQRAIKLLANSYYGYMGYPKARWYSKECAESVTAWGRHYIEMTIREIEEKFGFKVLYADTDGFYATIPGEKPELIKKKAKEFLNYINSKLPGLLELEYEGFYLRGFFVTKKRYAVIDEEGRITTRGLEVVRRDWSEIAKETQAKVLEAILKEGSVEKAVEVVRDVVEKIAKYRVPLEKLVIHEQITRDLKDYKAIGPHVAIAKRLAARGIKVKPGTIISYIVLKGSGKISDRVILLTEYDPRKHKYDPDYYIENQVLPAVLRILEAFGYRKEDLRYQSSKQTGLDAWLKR
Outline: as §1

[1] = molecular target: T2, Therminator II polymerase (Thermococcus sp., UniProt Q56366, A485L/D141A/E143A/Y409V); experiment: PEP; type: biochemical; conditions: for Incorporation bias (analog IC50/HOMedUTP IC50): Therminator II
T2 sequence (Q56366 1-775 D141A/E143A/Y409V/A485L): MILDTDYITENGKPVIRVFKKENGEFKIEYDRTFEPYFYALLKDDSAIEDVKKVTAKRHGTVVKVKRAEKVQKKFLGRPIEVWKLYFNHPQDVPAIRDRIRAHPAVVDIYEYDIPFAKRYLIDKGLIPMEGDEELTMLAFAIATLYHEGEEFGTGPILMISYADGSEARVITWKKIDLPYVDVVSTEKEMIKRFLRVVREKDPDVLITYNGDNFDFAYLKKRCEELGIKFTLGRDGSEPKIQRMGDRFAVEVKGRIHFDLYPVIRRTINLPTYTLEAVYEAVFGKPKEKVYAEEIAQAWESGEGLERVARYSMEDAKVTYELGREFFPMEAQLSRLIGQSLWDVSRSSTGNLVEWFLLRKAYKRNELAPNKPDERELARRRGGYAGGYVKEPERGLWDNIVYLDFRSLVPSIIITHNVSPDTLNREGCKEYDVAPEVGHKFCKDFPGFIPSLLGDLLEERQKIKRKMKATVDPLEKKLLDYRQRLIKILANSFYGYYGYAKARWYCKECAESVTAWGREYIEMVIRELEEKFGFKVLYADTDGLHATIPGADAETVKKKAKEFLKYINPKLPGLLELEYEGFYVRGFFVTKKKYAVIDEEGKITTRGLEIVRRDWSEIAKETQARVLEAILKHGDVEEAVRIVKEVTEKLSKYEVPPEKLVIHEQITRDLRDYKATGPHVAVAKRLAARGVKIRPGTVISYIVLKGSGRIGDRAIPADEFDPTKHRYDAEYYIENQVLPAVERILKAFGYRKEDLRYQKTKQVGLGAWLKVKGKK
Outline: as §1

Klenow(exo^−) polymerase = Klenow(exo^−) polymerase (Escherichia coli, UniProt P00582, D355A/E357A); experiment: PEP; type: biochemical
Outline: as §1

[2] = Photochemical cleavage studies; type: physicochemical; conditions: for DT50 values (time at which 50% of 2-nitrobenzyl groups were photochemically cleaved): 365 nm UV, incorporated in primer-1/oligoTemplate-4; for DT50 in sodium azide compared with the FBD solution: 50 mM sodium azide vs FBD; for DT50 faster than the parent dU.I analog: azide solution
Outline: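 Analogs (100 nM final) were incorporated as in PEP on BODIPY-FL primer-1/oligoTemplate-4 (10 nM/80 nM). Reactions were quenched in FBD solution (20% formamide, 10 mM Na2EDTA pH 8.0, Blue Dextran) or 50 mM sodium azide. Samples were irradiated at 365 nm for various times, then iced, mixed with formamide stop solution and run on an AB 377 sequencer. DT50 is the time for 50% cleavage, from triplicates ± 1 SD.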

Chain of Taq polymerase (P19821 whole entry): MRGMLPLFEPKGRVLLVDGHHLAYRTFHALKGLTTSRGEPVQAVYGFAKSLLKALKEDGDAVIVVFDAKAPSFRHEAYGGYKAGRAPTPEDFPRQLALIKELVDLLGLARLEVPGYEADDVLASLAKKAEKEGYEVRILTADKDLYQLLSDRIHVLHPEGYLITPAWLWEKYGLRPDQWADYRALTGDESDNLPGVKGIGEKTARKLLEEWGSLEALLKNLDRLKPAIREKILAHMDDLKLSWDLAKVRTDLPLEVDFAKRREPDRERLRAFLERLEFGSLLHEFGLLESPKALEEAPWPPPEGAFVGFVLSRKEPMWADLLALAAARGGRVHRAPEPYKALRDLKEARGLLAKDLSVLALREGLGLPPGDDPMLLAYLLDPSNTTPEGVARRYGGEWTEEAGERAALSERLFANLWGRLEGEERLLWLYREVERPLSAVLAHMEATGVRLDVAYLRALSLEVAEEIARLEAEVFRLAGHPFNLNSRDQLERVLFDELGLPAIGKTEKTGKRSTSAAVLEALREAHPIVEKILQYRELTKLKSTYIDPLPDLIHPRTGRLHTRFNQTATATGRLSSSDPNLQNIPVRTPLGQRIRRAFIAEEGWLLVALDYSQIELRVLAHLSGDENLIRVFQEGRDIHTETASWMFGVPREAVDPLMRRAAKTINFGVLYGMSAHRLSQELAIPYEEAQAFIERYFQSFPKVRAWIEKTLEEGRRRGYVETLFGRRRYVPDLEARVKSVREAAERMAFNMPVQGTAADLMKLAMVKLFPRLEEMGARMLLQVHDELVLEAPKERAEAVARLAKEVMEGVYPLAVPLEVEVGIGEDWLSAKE
Chain of TaqFS polymerase (P19821 whole entry G46D/F667Y): as the sequence (P19821 whole entry) above, with G46D, F667Y counted along it

SMILES	IC50 values (activity in words) (TaqFS polymerase)	IC50 values (activity in words) (Taq polymerase)	IC50 (Vent(exo^−) polymerase)	Incorporation bias (analog IC50/HOMedUTP IC50) (Vent(exo^−) polymerase)	IC50 [1]	Incorporation bias (analog IC50/HOMedUTP IC50) [1]	IC50 (Klenow(exo^−) polymerase)	Incorporation bias (analog IC50/HOMedUTP IC50) (Klenow(exo^−) polymerase; Klenow(exo^−))	DT50 values (time at which 50% of 2-nitrobenzyl groups were photochemically cleaved) ([2]; 50 mM NaN3)	DT50 in sodium azide compared with the FBD solution [2]	DT50 values (time at which 50% of 2-nitrobenzyl groups were photochemically cleaved) ([2]; FBD solution)	DT50 faster than the parent dU.I analog [2]	IC50 values (activity in words) (Klenow(exo^−) polymerase; Klenow(exo^−), Not Active = no visible +1 band in 377 gel image at 100 μM)	IC50 (TaqFS polymerase)	IC50 (Taq polymerase)
CC(OCc1cn([C@H]2C[C@H](O)[C@@H](COP(=O)(O)OP(=O)(O)OP(=O)(O)O)O2)c(=O)[nH]c1=O)c1ccccc1[N+](=O)[O-] (mixture of isomers) [dU.II, 5-[1-(2-Nitrophenyl)ethyloxy]methyl-2'-deoxyuridine-5’-triphosphate]	no activity at all	no activity at all; also recorded: Not Active^a	2.2 ± 0.2 nM	1.6	14 ± 1 nM	1.9	2400 ± 100 nM	1500	2.0 ± 0.1 s	approximately three-fold lower	7.4 ± 1.2 s	33-60%			
CC(C)C(OCc1cn([C@H]2C[C@H](O)[C@@H](COP(=O)(O)OP(=O)(O)OP(=O)(O)O)O2)c(=O)[nH]c1=O)c1ccccc1[N+](=O)[O-] (mixture of isomers) [dU.III, 5-[1-(2-Nitrophenyl)-2-methyl-propyloxy]methyl-2'-deoxyuridine-5’-triphosphate]	none of the Family A polymerases showed any activity	none of the Family A polymerases showed any activity; also recorded: Not Active^a	5.9 ± 0.7 nM	4.2	140 ± 10 nM	20			2.4 ± 0.2 s	approximately three-fold lower	8.8 ± 0.8 s	33-60%	Not Active^a		
O=c1[nH]c(=O)n([C@H]2C[C@H](O)[C@@H](COP(=O)(O)OP(=O)(O)OP(=O)(O)O)O2)cc1COCc1ccccc1[N+](=O)[O-] [dU.I, 5-(2-Nitrobenzyloxy)methyl-2'-deoxyuridine-5’-triphosphate]			2 ± 0.1 nM	1.4	5.7 ± 0.4 nM	0.8	48 ± 4 nM	30	3.2 ± 0.1 s	approximately three-fold lower	8.7 ± 0.9 s			25000 nM	50000 nM
